The values that follow come from ChEMBL document CHEMBL2029255, “Quantitative and site-directed chemical modification of hypocrellins toward direct drug delivery and effective photodynamic activity” (J Med Chem, 2012).

Series [1] in a line: 1-Octanol-phosphate buffered saline partition coefficient of the compound at pH 7.4.
For series [2], the system named is BGC-823. Briefly: Cytotoxicity against human BGC823 cells assessed as cell death preincubated for 5 hrs in dark condition followed by irradiation with a 532 nm laser of 20 J/cm2 for 1000 seconds measured after 24 hrs by MTT assay. The class given is functional, cell-based. To be noted: BGC-823, light or radiation study. In outline: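 BGC823 cells in DMEM/5% FBS seeded at 5 × 10^5 cells/mL, 24 h at 37 °C, 5% CO2; photosensitizer (0, 19, 38, 57, 76 nM) in FBS-free DMEM, 5 h in dark; medium replaced, 532 nm laser irradiation 20 J/cm2 (20 mW/cm2) for 1000 s; 24 h dark; MTT 90 min, DMSO, OD 570 nm. IC50 = concentration killing 50% of cells.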

Series [3] in a line: Photosensitization activity of the compound assessed as singlet oxygen production by DPA-bleaching method. In kind it is physicochemical.
Series [4] has as its system BGC-823. As to the kind of experiment: Cytotoxicity against human BGC823 cells assessed as cell death up to 76 nM after 24 hrs by MTT assay. The class given is functional, cell-based. In outline: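 Dark toxicity: BGC823 cells in DMEM/5% FBS seeded at 5 × 10^5 cells/mL, 24 h at 37 °C, 5% CO2; photosensitizer (0–76 nM) in FBS-free DMEM 5 h in dark; fresh medium, no irradiation, 24 h in dark; survival by MTT (90 min), formazan in DMSO, OD 570 nm.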
In general terms: Tetrazolium dyes change colour on reduction, which living cells bring about.

Series [5] concerns BGC-823. Briefly: Cellular uptake in human BGC823 cells at 1 uM after 5 hrs by laser confocal fluorescence microscope analysis. In kind it is ADME, cell-based. The following applies: bgc-823, 5 h. The essentials:
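BGC823 cells seeded on coverslips at 1 × 10^5, grown overnight at 37 °C, 5% CO2; medium removed, incubated with compound (1 μM) 5 h at 37 °C; rinsed three times with PBS, imaged by confocal microscopy with 488 nm argon laser excitation, emission 650–750 nm collected. Control without photosensitizer.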

The nature of series [6]: Drug uptake in liposomes after 4 hrs. The class given is ADME, subcellular, Liposome. The following applies: artificial membrane. The essentials:
(§1)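 Liposomes of egg phosphatidylcholine and cholesterol (film-ultrasonic method), 0.08 g/L in PBS pH 7.4. Compound from DMSO stock (2 mg/mL) diluted in PBS to 0–8 μM final, added to liposomes with stirring; absorption spectra recorded over time; peak absorbance plotted against concentration at the equilibration time (2, 4 or 5 h, depending on compound).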

A short description of series [7]: Solubility of the compound in phosphate buffered saline at pH 7.4 after 12 hrs. In kind it is physicochemical. The essentials: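 Compound dissolved in PBS (pH 7.4) at a series of concentrations, kept 12 h in dark; absorption spectra recorded and absorbance plotted against concentration to derive solubility; mean of three independent experiments ± SEM.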
Series [8] can be described thus: Drug uptake in liposomes after 2 hrs. In kind it is ADME, subcellular, Liposome. The following applies: artificial membrane. The essentials: as §1
Series [9] in a line: Drug uptake in liposomes after 5 hrs. In kind it is ADME, subcellular, Liposome. The following applies: artificial membrane. In outline: as §1

Broadly, the pIC50 is −log10 of the IC50, conventionally taken in molar units. A word on the solubility: it is the dissolved amount per volume that the medium holds. The low end stands for a poorly soluble substance, the high end for a readily soluble substance.

pIC50: −log10 of the molar value. In brackets after ≈: the same amount, converted by molar mass. Activity calls are given as the source filed them. No cut-off for these calls is given here.

With `COc1c2c3c4c(c(OC)c(=O)c5c(O)cc(OC)c(c6c(OC)cc(O)c(c1=O)c63)c54)C(/C(C)=N/CCCCCS(=O)(=O)O)=C(C)C2`, the PC in [1] stood at 9. Also, the pIC50 in [2] was 7.66. The Activity in series [3] is on record as 0.98. Further, in series [4], the result was inactive. Moreover, the Drug uptake result is “Active” in series [5] and 6.5 µM in series [6]. The same compound returned a solubility at 12 h in [7] of 1700 µg/mL (≈ 2.51 mM).
With `COc1c2c3c4c(c(OC)c(=O)c5c(O)cc(OC)c(c6c(OC)cc(O)c(c1=O)c63)c54)C(/C(C)=N/CCCCCCS(=O)(=O)O)=C(C)C2`, in series [3], the Activity is listed as 1.01. In series [7], the concentration in solution (solubility at 12 h) was 200 µg/mL (≈ 0.289 mM).
Turning to `COc1c2c3c4c(c(NCCS(=O)(=O)O)c(=O)c5c(O)cc(OC)c(c6c(OC)cc(O)c(c1=O)c63)c54)CC(C)=C2C(C)=O`, the PC in series [1] came out at 2.2. The Drug uptake in series [8] was 3 µM. In series [7], this compound showed a solubility at 12 h of 9200 µg/mL (≈ 14.8 mM).
For the compound `COc1c2c3c4c(c(OC)c(=O)c5c(O)cc(OC)c(c6c(OC)cc(O)c(c1=O)c63)c54)C(/C(C)=N/CCCCS(=O)(=O)O)=C(C)C2`, the PC in [1] was found to be 7.5. The pIC50 in series [2] is 7.27. In addition, the Activity in series [3] was found to be 0.94. For the same compound, the outcome in series [4] was inactive. For the same compound, the solubility at 12 h in [7] worked out at 3900 µg/mL (≈ 5.88 mM).
As for `COC1=C(C(C)=O)C2=C(C)Cc3c(OC)c(=O)c(O)c4cc(OC)c5c(OC)cc(O)c6c(c2c3c4c56)C1=O`, the pIC50 in series [2] was 7.40. For the same compound, the Activity in series [3] was 0.76. Also, the result in [4] was inactive. The same compound came in with a Drug uptake in [9] of 7 µM. Also, the solubility at 12 h in series [7] was 4.6 µg/mL (≈ 0.0087 mM).
Regarding `COc1c2c3c4c(c(OC)c(=O)c5c(O)cc(OC)c(c6c(OC)cc(O)c(c1=O)c63)c54)C(/C(C)=N/CCCS(=O)(=O)O)=C(C)C2`, in [1], the PC worked out at 4.8. In series [7], this compound came in with a solubility at 12 h of 6600 µg/mL (≈ 10.2 mM).
